Reference: ChEMBL document CHEMBL4513216, “Probing the Open Global Health Chemical Diversity Library for Multistage-Active Starting Points for Next-Generation Antimalarials” (ACS Infect Dis, 2020)

Assay: Toxicity liver stage against HepG2, at 10uM
Format: cell-based
Parameters: test concentration 10 uM, cell line HepG2-A16-CD81EGFP
Conditions: human, HepG2-A16-CD81EGFP cells; read-out: INHIBITION
In short: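 Uninfected HepG2-A16-CD81EGFP cells, 3 × 10^3 per well, 1536-well, plated on prespotted compound at 10 μM final, parasite-free screening media added to match infected plates; puromycin 10 μM positive, DMSO 0.5% negative; run in parallel with 48 h PbLuc assay at 37 °C, 5% CO2; viability by CellTiter-Glo luminescence, normalized to controls.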

SMILES | cytotoxicity at 10 µM [%]
CC(C)(C)c1coc([C@@H]2COCCN2Cc2ccccc2)n1 | 2.72
COc1ccc(NC(=O)c2nc3ccccc3n(C)c2=O)c(OC)c1 | 0.37
COC1CCN(C(=O)CC2CCCC2)CC(=O)N(C)c2ccccc21 (configuration not stated) | -3.09
COC(=O)CC(c1ccc(OC)c(O)c1)c1oc(C)cc(=O)c1O (configuration not stated) | -0.634
CC(C)(C)n1ncc2c1NC(=O)CSC2c1ccc2c(c1)OCO2 (configuration not stated) | 0.148
O=C(NCC1(O)CCOc2ccccc21)Nc1ccccc1 (configuration not stated) | -4.2
COc1ccc(C(=O)Nc2ccccc2-c2ccc(=O)n(C)n2)nn1 | 2.18
O=C(CC1CC1)N[C@@H]1CN(Cc2ccoc2)C[C@@H]2CCCO[C@@H]21 | 7.83
Cc1ccc(C(=O)N2CCc3ncnc(C)c3CC2)cc1F | 11.5
CCS(=O)(=O)N1CCN(C(=O)NC(C)C)CC2(CNC(=O)C2)C1 (configuration not stated) | -0.82
CCOC(=O)CN1CCC2(CC1)CC(NC(=O)c1ccccn1)CO2 (configuration not stated) | 2.17
O=C(CSC1CCc2ccccc2NC1=O)NCc1cccs1 (configuration not stated) | -2
O=C(N[C@@H]1CN(c2ncccn2)[C@@H]2CCCO[C@@H]21)c1cnccn1 | -4.8
CCn1cc(Cl)c(C(=O)NCc2cnn(C)c2)n1 | -4.41
Cn1ncc2c1NC(=O)CC2c1ccc(F)cc1 (configuration not stated) | 4.63
CC(C)N1CCCC(c2cc(C(F)(F)F)nc3nccn23)C1 (configuration not stated) | -11.1
COCCN1CCN(Cc2cnc(C3(C)CCCCO3)nc2)CC1 (configuration not stated) | 1.16
CNc1cncc(C2CCCN2C(=O)Cn2ccnc2C)n1 (configuration not stated) | -4.31
Nc1cc(-c2cncnc2C2CCN(C(=O)c3ccccc3)C2)ccn1 (configuration not stated) | 1.32
O=C(O)c1ccc(Cc2cccc(F)c2)nc1 | 3.11
Cc1ccccc1CC(=O)N1C[C@@H](O)[C@H](N2CCC(F)(F)CC2)C1 | -14
Cc1c[nH]nc1C1CCN(C(=O)C2CCOCC2)C1 (configuration not stated) | 4.71
CC(C)CC(=O)Nc1ccc(Oc2ccsc2C(=O)O)cc1 | 7.66

SMILES | cytotoxicity at 10 µM [%]
CCC(CO)NC(=O)Nc1cc(F)ccc1Br (configuration not stated) | 11.9
Cc1csc(CNC(=O)CCCc2cccs2)n1 | -47.1
CN(C)c1cc(C(=O)Nc2cccnc2N2CCSCC2)ccn1 | -2.9
O=S(=O)(c1cccc(Cl)c1)N1CCCC(Cn2cncn2)C1 (configuration not stated) | -7.21
Cc1cc(Br)ccc1C(=O)NCCN1CCCCCC1 | -11.6
CCOC(C)c1nccn1Cc1c(C)noc1C (configuration not stated) | 3.11
CC(Oc1cccc(F)c1)C(=O)N(CC(N)=O)C1CCCC1 (configuration not stated) | -1.21
CCOc1ccc2c(c1)C=C(C(=O)NC(C)Cn1cccn1)CO2 (configuration not stated) | 6.95
NS(=O)(=O)CCNC(=O)c1cc2ccccc2nc1N1CCCC1 | -10.7
CC(C(=O)Nc1ccccc1F)S(C)(=O)=O (configuration not stated) | -5.27
CCn1cnnc1C1CCN(C(=O)Cc2ccc(OC)c(F)c2)CC1 | -7.54
O=C(NCCc1ccn(-c2ccc(F)cc2)n1)C1CCCO1 (configuration not stated) | -0.198
CN(Cc1ccco1)C(=O)NCc1ccnc(SC(C)(C)C)c1 | 14.4
COc1cccc(C2(CNC(C)c3nnc(C)o3)CCCC2)c1 (configuration not stated) | -1.64
Cc1cnn(CC2CCCCN2C(=O)Cc2c(C)noc2Cl)c1 (configuration not stated) | -5.43
Cc1cnc(CN(C)C2CCCN(c3cccnn3)C2)cn1 (configuration not stated) | 10.4
Cc1cc(NC(=O)CNC(C)(C)c2ccccc2)on1 | -8.18
CN(CCc1ccncc1)C(=O)C1CSCN1C(=O)C(C)(C)C (configuration not stated) | -8.2
CCn1c(CNC(=O)c2ccc(N(C)C)nc2)nc2ccccc21 | 4.5
Cc1nc(-c2ccsc2)sc1C(=O)N1CCn2c(C)nnc2C1 | -3.29
Cn1cc(S(=O)(=O)NC(=O)C2(c3ccccc3)CCC2)cn1 | -6.85
Cc1nc(C(C)(C)C)sc1C(=O)NCCn1cccn1 | -3.17
COC(=O)NCC(=O)NC(c1ccc(Cl)cc1)C(F)(F)F (configuration not stated) | 9.09

SMILES | cytotoxicity at 10 µM [%]
O=C(NCc1ccccc1CO)C1COc2ccccc21 (configuration not stated) | 12.3
CCc1nc(C(=O)N2CC(C(C)C)Nc3ccccc32)c[nH]1 (configuration not stated) | -0.0979
OC(COCc1ccco1)CN1CCC(Cn2cccn2)CC1 (configuration not stated) | -1.73
CCOCc1ccccc1NC(=O)NCC(c1cnn(C)c1)N(C)C (configuration not stated) | 3.96
Cc1cc(Cl)ccc1NCc1ccc(C(=O)N(C)C)[nH]1 | 7.31
CCN(CCC(F)(F)F)C(=O)Nc1cccc(N2CCOCC2)c1 | -8.02
CC(=O)c1cccc(OCCCC(=O)N(C)Cc2ccccn2)c1 | -24.4
Cc1noc(C)c1CCC(=O)NC(C)c1nnc2n1CCC2 (configuration not stated) | -3.39
Cc1ccc(CN(C)C(=O)CN2CCCC2Cn2cccn2)o1 (configuration not stated) | -10.4
Cc1cc(C)n(C2CN(Cc3noc(-c4ccccc4)n3)C2)n1 | -12.8
OCc1ccc(Cl)c(NCc2cccnc2)c1 | 3.12
N#CCSCCCN1CCN(C(=O)c2ccc(Cl)cc2)CC1 | -10.3
CC(C)C(C)NC(=O)Nc1ccc(CS(C)(=O)=O)cc1 (configuration not stated) | -8.49
CN(Cc1cccnc1)[C@@H]1CN(C(=O)c2ccco2)[C@@H]2CCCO[C@H]12 | -108
CCn1cc2c(n1)C(COC)CN(Cc1ccccn1)C2 (configuration not stated) | -3.73
COCCc1noc(CN2CCN(c3ccc(OC)cc3)C(=O)C2C)n1 (configuration not stated) | 0.296
NC(=O)c1cccc(CC2CCN(C(=O)CCc3cccc(F)c3)C2)c1 (configuration not stated) | -3.75
Cn1ncc2c(N3CCS(=O)(=O)CC3)nc(C3CCCC3)nc21 | -1.31
Cc1nc(CN2CC(=O)N(C)c3ccccc3C2=O)no1 | -3.78
CCC(CO)N(Cc1cccnc1)C(=O)c1ccoc1C (configuration not stated) | -0.0979
Cn1cc(CN2CCCC(O)C2)c(-c2ccccc2F)n1 (configuration not stated) | -2.31
Nc1cc(-c2ccc(C(=O)O)cc2O)c2cc[nH]c2n1 | 10.3
Cc1cccnc1CNCC1(O)CCCN(CC(C)(C)C)C1=O (configuration not stated) | -11.8

SMILES | cytotoxicity at 10 µM [%]
CCC(CO)N(Cc1ccccn1)C(=O)c1ccc(=O)[nH]c1 (configuration not stated) | -0.65
Cc1nc(N)nc(N2CCOc3ccc(CO)cc3C2)c1C | 4.23
Cc1cc(C)c2nc(CNC3CCNC3=O)cc(O)c2c1 (configuration not stated) | 5.92
N#Cc1cccc(C(=O)N2CCC3(CCC(=O)N(C4CC4)C3)CC2)c1 | 0.194
CCc1nc(NC2CC(=O)N(CC3CCCCC3)C2)ncc1C (configuration not stated) | -4.55
C1CCc2nnc(CNc3nc(C4CC4)nc4c3CCNCC4)n2CC1 | -7.39
CN1CCC2(CC1)CN(C(=O)c1cccc3cccnc13)CCN2C | 1.54
CC[C@@]1(O)CCN(C(=O)c2ccc(CN3CCCCCC3)cc2)C[C@H]1O | 8.44
CNCc1cn(C2CCN(CCC(C)c3ccccc3)CC2)nn1 (configuration not stated) | 3.44
CC(C)CCn1cc(C(C(=O)O)N2CCC(N3CCSCC3)CC2)cn1 (configuration not stated) | -1.09
COc1cccc(CC2(CO)CCCN(c3nccs3)C2)c1 (configuration not stated) | -4.59
COc1ccccc1OC1CCN(Cc2ccc(N(C)C)nc2)CC1 | -11.8
Cc1nn(CC(=O)O)c(C)c1NS(=O)(=O)c1cccc2ccccc12 | -8.52
C[C@@H]1CN(C(=O)c2cc(COc3ccc4c(c3)OCO4)[nH]n2)C[C@H](C)O1 | -6.37
COc1ccc(-c2n[nH]cc2CN(C)CCCN2CCOCC2)c(F)c1 | -2.26
Cc1[nH]ccc1C(=O)N1CCC2(CC1)c1nc[nH]c1CCN2CC(C)C | 7.31
O=C(c1cccnc1O)N(Cc1ccsc1)CC1CCCO1 (configuration not stated) | -12.3
Cc1nc(CCNC(=O)C2CC(=O)N(C(C)(C)C)C2)sc1C (configuration not stated) | -13.2
Cc1cc(C(=O)N[C@@H]2CCNC[C@H]2O)ccc1Cl | -18.4
COc1ccc(S(=O)(=O)NC(=O)COC2CCCCC2)cc1C | -3.56
CCn1cnnc1CNC(=O)N1CCN(c2ccccc2OC)CC1 | -6.02
Cc1cnn(C2CN(CC(=O)NCCOc3ccccc3)C2)c1 | -16.7
c1ccc(OCc2cscn2)c(CNC2CCc3ncnn3C2)c1 (configuration not stated) | -9.42

SMILES | cytotoxicity at 10 µM [%]
COC(=O)c1ccc(N2CCN(C(=O)c3ccc(O)nc3)C(C)C2)cc1 (configuration not stated) | -4.5
COc1c(C)cnc(CN2CCOC(Cn3cncn3)C2)c1C (configuration not stated) | -3.36
O=C1C(NS(=O)(=O)c2ccc(F)cc2F)CCN1Cc1ccccc1 (configuration not stated) | -0.885
CCc1noc(C(C)N2CCC(C)CC2)n1 (configuration not stated) | -7.6
COc1ccc(C(=O)N2CCCC(n3cc(C)cn3)C2)c(F)c1 (configuration not stated) | -10.2
Cc1ncncc1C(=O)N1CCCC(n2cccn2)C1 (configuration not stated) | -4.77
O=C(c1ccn(-c2ccccc2)n1)N1CCCC(n2cccn2)C1 (configuration not stated) | -10.8
Cc1cc(CN2CCN(C(=O)Nc3cccnc3)CC2)on1 | -7.72
CCc1cnc(CN2CCCC2c2noc(C3CC3)n2)o1 (configuration not stated) | -4.84
O=C(CCOc1ccc(Cl)cc1)N1CCN(c2cnccn2)CC1 | -2.65
COCCNC(=O)c1sc2ccccc2c1C1CCC(CN)CC1 (configuration not stated) | -2.98
Cc1ccc(C(=O)N2CCO[C@H]3[C@@H](OCc4ccccn4)CC[C@@H]32)o1 | -2.42
CN(C)CCO[C@H]1CN(Cc2ccoc2)[C@@H]2COC[C@H]12 | -1.23
Cn1cc(N2CC3(CCN(CC4CC4)CC3)OCC2=O)cn1 | -6.86
O=C(NC[C@]12COC[C@H]1CN(CC1CCOCC1)C2)c1ccco1 | -72.1
COCCN1C[C@@H]2CN(Cc3ccsc3)CCC[C@]2(C(=O)O)C1 | -10.6
CCC(C)N1CCC2(CC1)CN(c1cncnc1)C(=O)CO2 (configuration not stated) | -0.414
Cc1nn(C)c(N(C)C)c1CNCc1ccc(OCC(N)=O)cc1 | 1.25
CN(C)C(=O)c1cnc2n1CCN(Cc1ccsc1)C2 | -68
O=C(NCc1cccs1)[C@@H]1CC[C@@H]2[C@@H](CCN2c2ncccn2)O1 | -0.53
